Molecules are shown by their SMILES. A value given as a limit tells only on which side of the number the result lay.

From ChEMBL document CHEMBL1135464, “3-Aryl-2-quinolone derivatives: synthesis and characterization of in vitro and in vivo antitumor effects with emphasis on a new therapeutical target connected with cell migration” (J Med Chem, 2002) come the findings set out here.

The test system of one data set is A549. Kind of data set: Cytotoxicity against A549 nonsmall lung cell line using MTT colorimetric assay. The format is functional, cell-based. The settings on record: Homo sapiens. In a few lines:
(§1)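 Human tumour lines from ATCC were grown at 37 °C in sealed dishes in MEM with 5% FCS. Cells were seeded at 40000 cells/mL in 96-well plates and left 24 h to plate. Each drug was then tested at six concentrations from 10^-5 to 10^-9 M. Growth was read by colorimetric MTT assay.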
(Tetrazolium assays rely on reduction of a dye to a coloured formazan, in cell work by metabolically active cells.)

A further data set relates to T-24. Kind of data set: Cytotoxicity against T24 bladder cell lines using MTT colorimetric assay. The format is functional, cell-based. The settings on record: Homo sapiens. In a few lines:
as §1

A further data set has as its system A-427. Kind of data set: Cytotoxicity against A-427 nonsmall lung cell line using MTT colorimetric assay. The conditions noted are these: Homo sapiens. The format is functional, cell-based. In a few lines: as §1
The subject of a further data set is U-87 MG. Kind of data set: Cytotoxicity against U-87 MG glioblastomas using MTT colorimetric assay. The class given is functional, cell-based, U-87MG ATCC. The conditions noted are these: Homo sapiens. The method in brief: as §1
The test system of another data set is HCT-15. Kind of data set: Cytotoxicity against HCT-15 colon cell line using MTT colorimetric assay. The format is functional, cell-based. The settings on record: Homo sapiens. In a few lines:
as §1

Another data set has as its system PC-3. Kind of data set: Cytotoxicity against prostate cell line PC-3 using MTT colorimetric assay. The class given is functional, cell-based. The settings on record: Homo sapiens. The method in brief: as §1
Another data set relates to T47D. Kind of data set: Cytotoxicity against Breast cancer cell line T-47D using MTT colorimetric assay. The settings on record: Homo sapiens. The class given is functional, cell-based. The method in brief: as §1
The next data set deals with A 172. Kind of data set: Cytotoxicity against A-172 glioblastomas using MTT colorimetric assay. The format is functional, cell-based. The settings on record: Homo sapiens. The method in brief:
as §1

The next data set concerns LoVo. Kind of data set: Cytotoxicity measured on LoVo colon cell line using MTT colorimetric assay. The class given is functional, cell-based. The settings on record: Homo sapiens. In a few lines: as §1
Another data set relates to J82. Kind of data set: Cytotoxicity against J82 bladder cell lines using MTT colorimetric assay. The format is functional, cell-based. The settings on record: Homo sapiens. In a few lines: as §1
Data set [1] is described as follows: Evaluated in vivo for maximum tolerated dose and found to be nontoxic. The format is ADME, organism-based.
The subject of a further data set is U373 MG. Kind of data set: Cytotoxicity against U-373 MG glioblastomas using MTT colorimetric assay. The format is functional, cell-based, U-373MG ATCC. The conditions noted are these: Homo sapiens. In a few lines: as §1
Another data set has as its system MCF7. Kind of data set: Cytotoxicity against Breast cancer cell line MCF-7 using MTT colorimetric assay. The class given is functional, cell-based. The settings on record: Homo sapiens. In a few lines: as §1
Data set [2] concerns Mus musculus. Kind of data set: Evaluated in vivo for maximum tolerated dose (MTD/4) using MXT mouse mammary adenocarcinoma model.
For data set [3], the system named is Mus musculus. Kind of data set: Evaluated in vivo for maximum tolerated dose (MTD/4) with Doxorubicin (DOX) using MXT mouse mammary adenocarcinoma model. The format is functional. The method in brief:
(§2)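 MXT-HS hormone-sensitive mammary adenocarcinoma maintained by monthly s.c. transplantation in 6-week-old female B6D2F1 mice. Doses are set as fractions of the MTD. Drugs given i.p.; ETO and DOX 9 times, the quinolone 20 times. Nine mice per group. Tumor area (mm2) is the product of the two largest perpendicular caliper diameters, measured weekly. Mean ± SEM; Mann-Whitney test.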

The subject of data set [4] is Mus musculus. Kind of data set: Evaluated in vivo for maximum tolerated dose (MTD/2) with Doxorubicin (DOX) using MXT mouse mammary adenocarcinoma model. The class given is functional. The method in brief: as §2

Turning to `COc1cc(OC)c2cc(-c3ccc(O)cc3)c(O)nc2c1`, the IC50 in the data set with A549, in the data set on T-24, in the data set on A-427, with U-87 MG, with HCT-15 and with PC-3 was above 10 µM each time. Further, the IC50 with T47D, in the data set with A 172, with LoVo, in the data set with J82, with U373 MG and with MCF7 was above 10 µM throughout. Also, the MTD (as a rule, the largest dose that counted as tolerated) in [1] was determined as 160 mg/kg.
Consider `COc1ccc(-c2cc3c(OC)cc(OC)cc3n(CCc3nnn[nH]3)c2=O)cc1`, for which the IC50 in the data set on A549, with T-24, in the data set with A-427, in the data set on U-87 MG, with HCT-15 and in the data set on PC-3 was above 10 µM throughout. Moreover, the half-inhibitory concentration (IC50) with T47D, in the data set with A 172, in the data set with LoVo, in the data set on J82, with U373 MG and in the data set with MCF7 was above 10 µM each time. Further, the MTD/8 with Mus musculus [2] worked out at 20 mg/kg. For the same compound, in [1], the maximum tolerated dose (MTD) came out at 160 mg/kg. Besides, the MTD/4 in the data set with Mus musculus [3] is 40 mg/kg. In the data set on Mus musculus [4], the MTD/2 was determined as 80 mg/kg.
On to `COc1cc(OC)c2cc(-c3ccc(OC(C)=O)cc3)c(=O)n(C)c2c1`, for which the IC50 in the data set with A549, in the data set on T-24, in the data set on A-427, in the data set on U-87 MG, in the data set on HCT-15 and in the data set with PC-3 was above 10 µM each time. Moreover, the half-maximal inhibitory concentration (IC50) in the data set on T47D, in the data set with A 172, in the data set with LoVo, with J82, in the data set with U373 MG and in the data set on MCF7 was above 10 µM throughout. This compound also had an MTD in data set [1] of 160 mg/kg.
Take `COc1ccc(-c2cc3c(OC)cc(OC)cc3n(CCCC#N)c2=O)cc1`: the IC50 with A549, in the data set with T-24, with A-427, with U-87 MG, in the data set with HCT-15 and in the data set on PC-3 was above 10 µM throughout. The IC50 with T47D, with A 172, with LoVo, with J82, in the data set on U373 MG and in the data set with MCF7 was above 10 µM throughout. The same compound registered a maximal tolerated dose (MTD) in data set [1] of 160 mg/kg.
Consider `COc1cccc2cc(-c3ccccc3)c(O)nc12`, for which the IC50 with A549, in the data set with T-24, with A-427, in the data set with U-87 MG, with HCT-15 and in the data set with PC-3 was above 10 µM each time. In addition, the 50% inhibitory concentration (IC50) in the data set on T47D, with A 172, in the data set on LoVo, with J82, in the data set on U373 MG and in the data set with MCF7 was above 10 µM throughout. Also, the maximum tolerated dose (MTD) in [1] is 160 mg/kg.
With `Cn1c(=O)c(-c2ccc(O)cc2)cc2c(O)cc(O)cc21`, the IC50 with A549, in the data set on T-24, in the data set with A-427, with U-87 MG, with HCT-15 and in the data set with PC-3 was above 10 µM in each case. For the same compound, the IC50 with T47D, in the data set on A 172, in the data set on LoVo, in the data set on J82, with U373 MG and in the data set on MCF7 was above 10 µM in each case. The compound further registered a maximal tolerated dose (MTD) in data set [1] of 160 mg/kg.
`COc1ccc(-c2cc3c(OC)cc(OC)cc3n(CC(=O)OCc3ccccc3)c2=O)cc1`: the IC50 with A549, with T-24, in the data set on A-427, in the data set with U-87 MG, in the data set with HCT-15 and with PC-3 was above 10 µM in each case. The IC50 in the data set on T47D, in the data set with A 172, in the data set on LoVo, in the data set on J82, in the data set with U373 MG and in the data set with MCF7 was above 10 µM throughout. Moreover, the MTD in [1] stood at 160 mg/kg.
